Here are results for three molecules from ChEMBL document CHEMBL4390698, “Targeted delivery of atorvastatin via asialoglycoprotein receptor (ASGPR)” (Bioorg Med Chem, 2019).

Data set [1] can be described thus: Drug uptake in human Hep3B cells assessed as ASGPR-mediated cellular uptake at 90 uM incubated for 3 hrs in presence of 90 mM GalNac by UV spectrum and mass spectroscopic method relative to atorvastatin. Format: ADME, cell-based. The method, boiled down:
(§1)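 Hep3B cells in EMEM/10% FBS, 37 °C, 5% CO2, seeded 1×10^4 cells/cm2. After 24 h, compound was added from 18 mM stocks to a final 90 μM, with or without 90 mM GalNac co-added, for 3 h. Cells were rinsed, trypsinised and pelleted, then extracted with methanol/DCM. Supernatant was read by UV and mass spectra, and amounts were taken from standard curves.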

The target of data set [2] is T1, 3-hydroxy-3-methylglutaryl-coenzyme A reductase (Homo sapiens) (UniProt P04035).
T1 sequence (whole entry): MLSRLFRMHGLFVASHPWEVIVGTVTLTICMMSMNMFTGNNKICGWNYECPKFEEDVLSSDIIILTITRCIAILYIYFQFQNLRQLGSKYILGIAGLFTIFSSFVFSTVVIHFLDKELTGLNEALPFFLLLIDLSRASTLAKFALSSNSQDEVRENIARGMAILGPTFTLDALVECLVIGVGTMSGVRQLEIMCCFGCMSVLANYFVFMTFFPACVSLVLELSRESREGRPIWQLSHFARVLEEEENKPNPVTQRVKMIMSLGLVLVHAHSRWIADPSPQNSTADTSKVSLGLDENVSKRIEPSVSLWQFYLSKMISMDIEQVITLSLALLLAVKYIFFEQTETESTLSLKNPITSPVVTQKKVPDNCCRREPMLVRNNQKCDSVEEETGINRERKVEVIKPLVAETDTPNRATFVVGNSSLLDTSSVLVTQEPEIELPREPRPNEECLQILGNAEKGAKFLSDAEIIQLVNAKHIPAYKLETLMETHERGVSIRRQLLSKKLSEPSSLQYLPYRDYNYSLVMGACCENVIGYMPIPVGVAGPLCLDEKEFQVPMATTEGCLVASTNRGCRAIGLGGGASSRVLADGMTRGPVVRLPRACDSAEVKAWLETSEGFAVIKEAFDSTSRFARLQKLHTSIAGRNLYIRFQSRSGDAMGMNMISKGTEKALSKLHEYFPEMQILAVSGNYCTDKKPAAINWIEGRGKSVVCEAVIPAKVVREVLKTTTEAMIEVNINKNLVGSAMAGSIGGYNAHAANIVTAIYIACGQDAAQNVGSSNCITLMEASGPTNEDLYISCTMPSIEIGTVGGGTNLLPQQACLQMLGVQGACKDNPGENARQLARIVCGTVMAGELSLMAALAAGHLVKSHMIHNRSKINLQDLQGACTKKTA
Kind of data set: Inhibition of HMG CoA reductase (unknown origin) using hydrolyzed product of compound in presence of NADPH incubated for 24 hrs in pH 4.5 PBS followed by incubation in pH 7.4 for 24 hrs in presence of esterase.

Data set [3] is described as follows: Drug metabolism assessed as esterase (unknown origin)-mediated atorvastatin release in pH 7.4 PBS buffer incubated for 3 to 24 hrs by mass spectrometry. Format: ADME. Conditions: human. The method, boiled down:
(§2)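 Porcine liver esterase hydrolysis; DMSO stocks 3.5 mM. pH 7.40 route: stock diluted into PBS pH 7.40 containing 0.5 mg/mL esterase, 37 °C, sampled at 0 h, 3 h and 24 h. pH 4.50 route: PBS pH 4.50 at 37 °C for 24 h, pH raised to 7.40 with NaOH, PBS pH 7.40 containing 1.0 mg/mL esterase added, 37 °C one day. Reactions quenched with DCM; DCM layer analysed by mass spectrometry.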

Data set [4] concerns the target T1, 3-hydroxy-3-methylglutaryl-coenzyme A reductase (Homo sapiens). Kind of data set: Inhibition of HMG CoA reductase (unknown origin) in pH 4.5 PBS in presence of NADPH incubated for 10 mins. The method, boiled down: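 Commercial HMG-CoA reductase kit, run on conjugates first hydrolysed as in the esterase procedure (pH 7.40 esterase, or pH 4.50 then pH 7.40 esterase). Absorbance at 340 nm was read kinetically for 10 min. Activity was computed from ΔA340/min (sample minus blank) using NADPH ε 6.22 mM⁻¹cm⁻¹ ×2, 0.6 mg/mL enzyme, 12×10^-3 mL enzyme, 0.2 mL total volume and 0.55 cm path.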

A short description of data set [5]: Drug uptake in human Hep3B cells assessed as ASGPR-mediated cellular uptake at 90 uM incubated for 3 hrs by UV spectrum and mass spectroscopic method relative to atorvastatin. It is filed as ADME, cell-based. The method, boiled down: as §1
In data set [6] the target is T1, 3-hydroxy-3-methylglutaryl-coenzyme A reductase (Homo sapiens). Kind of data set: Inhibition of HMG CoA reductase in human Hep3G cells assessed as increase in LDL receptor expression at 25 uM incubated for 48 hrs by immunofluorescence method. It is filed as cell-based. Conditions: in the assay text read “Hep3B” for “Hep3G”. The essentials: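 Hep3B cells seeded 2×10^5 cells/cm2 and treated 24 h later at 25 μM final (from 10 mM stocks) for 48 h. Harvested cells were stained with anti-LDL receptor primary (1/100, 30 min RT), then goat anti-mouse IgG (1/2000, 30 min RT, dark), and analysed by flow cytometry. Triplicate; two-tailed t test.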

The nature of data set [7]: Drug metabolism assessed as esterase (unknown origin)-mediated atorvastatin release in pH 4.5 PBS buffer incubated for 3 to 24 hrs by mass spectrometry. It is filed as ADME. Conditions: human. The essentials:
as §2

SMILES strings stand for the structures. Calls of active or inactive are those of the source. The rule behind the calls is not given here.

For `CC(=O)N[C@H]1[C@H](OCCn2cc(COC(=O)C[C@H](O)C[C@H](O)CCn3c(-c4ccc(F)cc4)c(-c4ccccc4)c(C(=O)Nc4ccccc4)c3C(C)C)nn2)O[C@H](CO)[C@H](O)[C@@H]1O`, the Drug uptake entry in data set [1] is “Not Active”. In addition, the inhibition entry in data set [2] and in data set [4] was “inactive” throughout. For the same molecule, in data set [3], the Drug metabolism result is listed as “Metabolite_Detected”. The “fold change (FC)” value in data set [5] came out at 1.4. In data set [6], the inhibition entry was “Active”.
As to `CC(C)c1c(C(=O)Nc2ccccc2)c(-c2ccccc2)c(-c2ccc(F)cc2)n1CC[C@@H](O)C[C@@H](O)CC(=O)O`, the inhibition entry in data set [4] and in data set [6] was “Active” each time.
On to `CC(=O)N[C@H]1[C@H](OCCn2cc(COC(=O)C[C@H]3C[C@@H](CCn4c(-c5ccc(F)cc5)c(-c5ccccc5)c(C(=O)Nc5ccccc5)c4C(C)C)OC(C)(C)O3)nn2)O[C@H](CO)[C@H](O)[C@@H]1O`, for which the Drug uptake entry in data set [1] is “Not Active”. For the same molecule, the Drug metabolism result is “Metabolite_Detected” in data set [7] and “Metabolite_Notdetected” in data set [3]. Besides, the inhibition result in data set [2] and in data set [4] was “inactive” throughout. Moreover, the “fold change (FC)” value in data set [5] was 5.1. Besides, the inhibition result in data set [6] was “Active”.
